Experimental data published in publication PMC3705663 (The Indian Journal of Medical Research, 2013).

Tests used:
HIV-1 NL4.3 [1] = assay: Inhibition of HIV infection in TZM-bl cells-based assay; type: cell-based
Summary of the method: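 TZM-bl cells (HeLa-derived, CD4/CCR5/CXCR4, LTR-driven luciferase) were seeded at 4 × 10^4/well overnight. HIV-1 NL4.3 (MOI 0.05) was pretreated with test compound for 1 h at 37°C, added to cells in duplicate for 4 h, then washed off with cold PBS. Cells were cultured 48 h in fresh medium with compound, lysed by freeze-thaw and read for luciferase. AZT served as positive control. % inhibition was taken versus untreated infected cells; IC50 by nonlinear fit.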

HIV-1 NL4.3 [2] = assay: Inhibition of HIV infection in CEM-GFP cells-based assay; type: cell-based
Summary of the method: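 CEM-GFP cells (CD4+ T-lymphocytic line, GFP under HIV-1 LTR) were infected with HIV-1 NL4.3 at MOI 0.05. They were then plated at 2.0 × 10^5/well with varying test compound concentrations for up to 8 days. AZT served as positive control and solvents as negative controls. Cell lysates were read for GFP fluorescence (ex 485/em 520 nm). % inhibition was taken versus untreated infected cells, and IC50 was obtained by nonlinear curve fitting.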

HIV-1 protease = HIV-1 protease (Human immunodeficiency virus type 1 group M subtype B, UniProt P04585); assay: Protease assay; type: biochemical; conditions: reference control saquinavir 1 μM
Summary of the method: (§1)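 Enzyme inhibition was measured with a commercial kit for each enzyme, following the manufacturer's instructions. Inhibition values are mean ± SEM of three independent experiments.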

HIV-1 integrase = HIV-1 integrase (Human immunodeficiency virus type 1 group M subtype B, UniProt P04585); assay: Integrase assay; type: biochemical; conditions: tested upto 50 μg/ml; positive control sodium azide; data not shown
Summary of the method: as §1

HIV integrase = conditions: previous study; cited from earlier work
HIV = conditions: from other plant sources; cited from earlier work
HIV-1 RT = HIV-1 RT (Human immunodeficiency virus type 1 group M subtype B, UniProt P04585); assay: Reverse transcriptase assay; type: biochemical; conditions: reference control nevirapine 1 μM
Summary of the method: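 HIV-1 reverse transcriptase inhibition was measured with a commercial RT assay kit following the manufacturer's protocol. Data are mean ± SEM of three independent experiments.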

SMILES | anti-HIV activity (in words) (HIV-1 NL4.3 [1]) | anti-HIV activity (in words) (HIV-1 NL4.3 [2]) | inhibition of HIV-1 protease activity (in words) (HIV-1 protease; listed as ellagic acid) | inhibition of HIV-1 protease activity (in words) (HIV-1 protease; listed as ellagic acid (compound G)) | inhibition of HIV-1 integrase activity (in words) (HIV-1 integrase) | HIV integrase inhibitory activity (in words) (HIV integrase) | anti-HIV activity (in words) (HIV) | inhibition of HIV-1 RT activity (in words) (HIV-1 RT)
O=c1oc2c(O)c(O)cc3c(=O)oc4c(O)c(O)cc1c4c23 [Ellagic acid (G), ellagic acid] | consistent anti-HIV activity | consistent anti-HIV activity | inhibited the HIV-1 protease activity | dose-dependent inhibition | did not show any significant inhibition | shown to have HIV integrase inhibitory activity | reported for their anti-HIV activity | 
O=C(O)c1cc(O)c(O)c(O)c1 [Gallic acid (F), gallic acid] | potent anti-HIV activity | potent anti-HIV activity |  |  | did not show any significant inhibition |  | reported for their anti-HIV activity | dose dependent inhibition
C[C@@H]1O[C@@H](OC[C@H]2O[C@@H](Oc3c(-c4ccc(O)c(O)c4)oc4cc(O)cc(O)c4c3=O)[C@H](O)[C@@H](O)[C@@H]2O)[C@H](O)[C@H](O)[C@H]1O [Rutin (E), rutin] | did not show any significant anti-HIV activity | did not show any significant anti-HIV activity |  |  |  |  |  | 
